Measured values reported in ChEMBL document CHEMBL4229364, “Structure-activity relationships of 2, 4-disubstituted pyrimidines as dual ERα/VEGFR-2 ligands with anti-breast cancer activity” (Eur J Med Chem, 2018).
Active and inactive are the calls of the source. No cut-off for these calls is given here.

Assays:
[1] = system: HUVEC; assay: Antiproliferative activity against HUVEC after 48 hrs by MTT assay; type: functional, cell-based; settings: Homo sapiens
How it was run: (§1)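 MTT assay. Cells were grown in RPMI1640 with 10% FBS and penicillin/streptomycin at 37°C, 5% CO2, seeded at 1×10^5/mL and rested 24 h. Compound was added at 4×10^-5 to 1×10^-6 mol/L for 48 h; controls received 1% DMSO. MTT (5 mg/mL) was added for 4 h in the dark and the formazan dissolved in DMSO. A490 was read and IC50 derived.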

[2] = target: T1, Vascular endothelial growth factor receptor 2 (Homo sapiens, UniProt P35968); settings: at 10 µM
[3] = system: Ishikawa; assay: Antiproliferative activity against human Ishikawa cells after 48 hrs by MTT assay; type: functional, cell-based; how it was run: as §1
[4] = target: T2, Estrogen receptor (Homo sapiens, UniProt P03372); assay: Displacement of Fluormone ES2 Green from full length human ER-alpha expressed in insect cells after 2 hrs by fluorescence polarization assay
T2 sequence (P03372 whole entry): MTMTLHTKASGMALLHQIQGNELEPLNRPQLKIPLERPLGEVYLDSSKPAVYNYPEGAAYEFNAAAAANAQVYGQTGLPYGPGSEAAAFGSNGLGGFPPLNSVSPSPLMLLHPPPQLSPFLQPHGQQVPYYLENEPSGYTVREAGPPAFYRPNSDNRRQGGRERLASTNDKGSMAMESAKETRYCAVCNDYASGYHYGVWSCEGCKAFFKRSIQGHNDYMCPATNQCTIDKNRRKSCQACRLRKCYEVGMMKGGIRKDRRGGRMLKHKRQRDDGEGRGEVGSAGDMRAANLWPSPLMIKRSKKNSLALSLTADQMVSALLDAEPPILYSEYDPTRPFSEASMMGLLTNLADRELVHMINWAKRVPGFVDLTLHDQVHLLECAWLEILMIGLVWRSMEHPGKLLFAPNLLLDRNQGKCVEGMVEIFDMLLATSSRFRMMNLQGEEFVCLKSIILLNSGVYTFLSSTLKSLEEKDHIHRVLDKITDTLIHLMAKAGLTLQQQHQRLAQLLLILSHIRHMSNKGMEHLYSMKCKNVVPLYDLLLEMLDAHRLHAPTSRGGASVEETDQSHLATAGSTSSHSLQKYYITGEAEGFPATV

[5] = target: T1, Vascular endothelial growth factor receptor 2; assay: Inhibition of VEGFR2 (unknown origin) using TK substrate after 1 hr by HTRF assay
[6] = system: MCF7; assay: Antiproliferative activity against human MCF7 cells after 48 hrs by MTT assay; type: functional, cell-based; settings: MCF7, 48 h; how it was run: as §1
[7] = system: Chorioallantoic membrane; assay: In vivo antiangiogenic activity in chicken egg chorioallantoic membrane at 1 uM after 72 hrs; type: functional, organism-based; settings: Gallus gallus
How it was run: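 Chick CAM assay. Fertilized eggs were incubated 7 days at 37°C, then a window of about 1 cm² was opened in the shell. […] Eggs were incubated a further 72 h at 37°C and 60% humidity. CAM was fixed in acetone/ethanol for 10 min and vessels imaged.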

T1 sequence (P35968 whole entry): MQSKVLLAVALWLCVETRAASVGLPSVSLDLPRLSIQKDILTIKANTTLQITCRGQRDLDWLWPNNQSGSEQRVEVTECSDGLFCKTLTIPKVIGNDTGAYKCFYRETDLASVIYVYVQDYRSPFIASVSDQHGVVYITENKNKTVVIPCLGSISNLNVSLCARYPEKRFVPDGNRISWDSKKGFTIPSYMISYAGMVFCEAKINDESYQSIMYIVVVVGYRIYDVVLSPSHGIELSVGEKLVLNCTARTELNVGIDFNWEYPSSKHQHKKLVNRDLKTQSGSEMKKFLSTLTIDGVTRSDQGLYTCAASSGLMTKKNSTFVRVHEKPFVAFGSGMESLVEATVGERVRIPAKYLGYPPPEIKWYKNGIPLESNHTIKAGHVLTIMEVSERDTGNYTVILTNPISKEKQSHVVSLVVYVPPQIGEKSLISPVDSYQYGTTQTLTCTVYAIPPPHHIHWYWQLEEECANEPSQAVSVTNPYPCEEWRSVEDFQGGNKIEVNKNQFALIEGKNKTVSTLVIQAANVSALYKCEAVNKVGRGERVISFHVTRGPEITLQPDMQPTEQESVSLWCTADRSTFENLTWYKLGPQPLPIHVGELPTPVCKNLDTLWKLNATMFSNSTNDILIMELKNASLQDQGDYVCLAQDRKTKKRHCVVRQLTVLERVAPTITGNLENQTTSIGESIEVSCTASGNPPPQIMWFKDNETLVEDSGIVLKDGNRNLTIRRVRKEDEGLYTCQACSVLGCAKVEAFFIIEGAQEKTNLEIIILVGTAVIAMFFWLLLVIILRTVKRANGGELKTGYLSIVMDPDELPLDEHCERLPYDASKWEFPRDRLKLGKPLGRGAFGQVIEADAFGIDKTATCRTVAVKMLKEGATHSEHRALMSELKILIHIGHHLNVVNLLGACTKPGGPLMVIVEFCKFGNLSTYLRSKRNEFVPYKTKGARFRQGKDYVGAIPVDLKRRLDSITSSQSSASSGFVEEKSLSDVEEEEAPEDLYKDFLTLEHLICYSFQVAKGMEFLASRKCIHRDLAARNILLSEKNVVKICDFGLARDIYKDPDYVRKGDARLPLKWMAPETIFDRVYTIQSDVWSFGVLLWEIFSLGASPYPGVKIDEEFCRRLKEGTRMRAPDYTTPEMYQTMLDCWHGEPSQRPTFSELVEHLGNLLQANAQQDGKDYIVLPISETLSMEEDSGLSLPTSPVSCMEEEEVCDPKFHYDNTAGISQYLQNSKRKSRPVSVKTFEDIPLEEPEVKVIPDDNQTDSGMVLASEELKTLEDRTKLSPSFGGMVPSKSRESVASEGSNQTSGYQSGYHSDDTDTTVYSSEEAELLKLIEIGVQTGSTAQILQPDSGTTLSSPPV

Row | SMILES | IC50 [1] [µM] | inhibition [2] [%] | IC50 [3] [µM] | IC50 [4] [µM] | IC50 [5] [µM] | IC50 [6] [µM] | Activity [7]
1 | CN(C)CCOc1ccc(Nc2nc(-c3ccc(O)cc3)nc(Cl)c2-c2ccccc2)cc1 | 13.8 | 68.5 | 37.1 | 3.42 | > 1 | 33.1 | –
2 | CCN(CC)CCOc1ccc(Nc2nc(-c3ccc(O)cc3)nc(Cl)c2-c2ccccc2)cc1 | 8.81 | 76.9 | 12 | – | > 1 | 35.6 | –
3 | CCN(CC)CCOc1ccc(Oc2nc(-c3ccc(OC)cc3)nc(Cl)c2-c2ccccc2)cc1 | 15.1 | 60.2 | 23.5 | – | > 1 | > 40 | –
4 | COc1ccc(-c2nc(Cl)c(-c3ccccc3)c(Nc3ccc(OCCN4CCCC4)cc3)n2)cc1 | 5.02 | 49.4 | 3.81 | – | > 1 | 7.84 | –
5 | COc1ccc(-c2nc(Cl)cc(Oc3ccc(OCCN4CCCC4)cc3)n2)cc1 | 15.8 | 39.8 | 25.5 | 6.22 | > 1 | 21.3 | –
6 | COc1ccc(-c2nc(Cl)cc(Nc3ccc(OCCN4CCCC4)cc3)n2)cc1 | 11.3 | 51.9 | 17.3 | – | > 1 | 43.7 | –
7 | CCN(CC)CCNC(=O)c1c(C)[nH]c(/C=C2\C(=O)Nc3ccc(F)cc32)c1C [SUNITINIB] | 6.36 | – | – | – | – | – | Active
8 | CCN(CC)CCOc1ccc(Oc2cc(Cl)nc(-c3ccc(OC)cc3)n2)cc1 | 23.3 | 80 | 24.9 | 5.13 | > 1 | 49.6 | –
9 | CC/C(=C(\c1ccccc1)c1ccc(OCCN(C)C)cc1)c1ccccc1 [TAMOXIFEN] | – | – | 26.5 | – | – | 15.5 | –
10 | COc1ccc(-c2nc(Cl)c(-c3ccccc3)c(Oc3ccc(OCCN4CCCC4)cc3)n2)cc1 | 10.6 | 75.3 | 14.1 | 2.17 | > 1 | 32.4 | –
11 | O=C(c1ccc(OCCN2CCCCC2)cc1)c1c(-c2ccc(O)cc2)sc2cc(O)ccc12 [RALOXIFENE] | – | – | 24.4 | – | – | 13.2 | –
12 | COc1ccc(-c2nc(Cl)cc(Oc3ccc(OCCN(C)C)cc3)n2)cc1 | > 40 | 61.2 | > 40 | 5.96 | > 1 | > 40 | –
